# SENP8 block-1 – blocks the human protease SENP8. inhibition, % at 10 µM. purified SENP8, Z-RLRGG-aminoluciferin cleavage, luminescence. Q96LD8. 330,000 tested, 1.2% active; in the data active = inhibition above about 50%
# SENP1 FRET inh – SENP1 (human) catalytic domain inhibition; inhibition, % at 10 µM; recombinant SENP1 catalytic domain, CyPet-SUMO1-YPet FRET cleavage; 360,000 tested, 0.21% active; AID 624204; Q9P0U3;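 active = inhibition at least 30% at 10 µM, raw YFP signal under a set limit, fluorescence ratio 0.5 to 1.5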;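 note: 0% = enzyme with DMSO and 100% = no enzyme wells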
# Target sequence (Q9P0U3 419-644 limits assumed): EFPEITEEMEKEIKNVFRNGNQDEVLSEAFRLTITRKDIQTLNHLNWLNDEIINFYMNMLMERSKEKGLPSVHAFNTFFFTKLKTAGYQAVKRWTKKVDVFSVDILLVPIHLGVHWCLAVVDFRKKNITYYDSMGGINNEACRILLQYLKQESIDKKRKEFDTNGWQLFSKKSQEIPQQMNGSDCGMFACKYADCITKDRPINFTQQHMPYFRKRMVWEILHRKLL
#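 Material: hSENP1 catalytic domain, recombinant; medium: Tris pH 8 with BME, BSA, NP40 and catalase; compound: single concentration of 10 µM compound, 0.5% DMSO final; technique: FRET read of cyan and yellow fluorescence; timing: 50 min enzyme reaction, room temperature, light-protected; reagent: SFCypet-SUMO1-SFYpet substrate at 25 nM; control set: no-enzyme low, enzyme-DMSO high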
# SENP7 block – SENP7 protease inhibition; Q9BQF6; inhibition, % at 5 µM; 330,000 tested, 1.5% active; AID 434973; recombinant SENP7, Z-RLRGG-aminoluciferin luminescence, 40 min;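 active = inhibition above about 50% at the single test dose, limit read from the data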;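 note: plate controls were DMSO with enzyme for no effect and no enzyme buffer wells for full effect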
# SENP6 inh – inhibitors of human SENP6 protease; Q9GZR1; Recombinant SENP6 catalytic domain, aminoluciferin luminescence; inhibition, % at 10 µM; 330,000 tested, 1.8% active;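 active = inhibition above about 50% at the single tested dose, limit read from the data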;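 note: plate controls were DMSO wells with enzyme for no effect and DMSO wells lacking enzyme for full effect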
# SENP8 block-2 – blocks human SENP8 cleavage of Nedd8 substrate; AID 602440; recombinant SENP8, Nedd8 substrate fluorescence; inhibition, % at 20 µM; 360,000 tested, 0.64% active; in the data active = inhibition mostly above about 40%, no sharp cut-off; inactive = mostly below about 27%
# Platelet DG rel – platelet dense granule release activity; human platelet-rich plasma, SFLLRN dense granule ATP release, luminescence; inhibition, %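 (compounds screened at 7.5 µM in platelet-rich plasma)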; 300,000 tested, 0.22% active;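 active = mean replicate score, as percent of positive control, at or above 50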
# SENP8 confirm – human SENP8 inhibition, confirmed. shares compounds with SENP7 block. Recombinant SENP8, Z-RLRGG-aminoluciferin luminescence, 60 min. inhibition, % at 12.5 µM. 6,200 tested, 40% active;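 active = mean inhibition across replicates above about 50%, limit read from the data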
# SENP6 confirm – human SENP6 inhibition, confirmed. shares compounds with SENP7 block. recombinant SENP6, Z-RLRGG-aminoluciferin luminescence. inhibition, % at 12.5 µM. 6,200 tested, 58% active. AID 488915
# SENP7 confirm – human SENP7 inhibition, confirmed; shares compounds with SENP7 block; recombinant SENP7, Z-RLRGG-aminoluciferin luminescence, 40 min; inhibition, % at 12.5 µM; 6,200 tested, 69% active
# Casp3 SENP sel – inhibits human caspase-3 in SENP selectivity test. shares compounds with SENP7 block. purified caspase-3, Z-DEVD-aminoluciferin luminescence, 60 min. inhibition, % at 12.5 µM. 6,200 tested, 60% active. AID 488918;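 active = mean inhibition above about 50%, limit read from the data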;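 note: plate controls were enzyme with DMSO for no effect and wells without caspase-3 for full effect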
# Target sequence (P42574 28-227 limits assumed): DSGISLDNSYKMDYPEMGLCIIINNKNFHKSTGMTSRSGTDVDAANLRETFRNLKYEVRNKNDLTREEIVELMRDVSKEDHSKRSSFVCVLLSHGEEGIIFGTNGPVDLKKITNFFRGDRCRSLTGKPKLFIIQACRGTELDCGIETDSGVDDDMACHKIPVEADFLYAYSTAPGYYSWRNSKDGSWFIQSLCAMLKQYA
# SENP luc ctr – luminescence interference (SENP counter-screen); AID 488919; inhibition, % at 12.5 µM; Pre-incubated SENP8/Z-RLRGG-aminoluciferin, luciferase luminescence interference; 6,200 tested, 39% active; shares compounds with SENP7 block;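 active = mean inhibition above about 50% when retested at one dose, limit read from the data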;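 note: plate controls were DMSO wells with completed reaction for no effect and substrate without enzyme for full effect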
# * hit, by the source's call; i = inactive; nt = no result given. Rows were chosen to be rich in hits. Some 2.6% of all compounds tested hit in one or more screens of this group.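 Rule for the calls, unless noted: active = mean inhibition above about 50% in the one-dose retest (limit read from the data); inactive = the rest.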
SMILES,SENP8 block-1,SENP1 FRET inh,SENP7 block,SENP6 inh,SENP8 block-2,Platelet DG rel,SENP8 confirm,SENP6 confirm,SENP7 confirm,Casp3 SENP sel,SENP luc ctr
CC(=O)c1cc(O)c2ccccc2c1O,26.7,-27.1,8.3,59.7*,-17.8,4.8,1.2,10.2,-1.6,-1.6,1.0
Cc1nc2ccc(-c3nc4cc(N)ccc4o3)cc2[nH]1,54.3*,-31.9,76.8*,46.4,-275.8,21.9,1.9,77.6*,95.9*,89.5*,57.8*
Clc1ccc(Cn2ncc3c(N4CCCCC4)ncnc32)cc1,3.8,-5.3,7.4,-16.4,8.4,-18.8,nt,nt,nt,nt,nt
Cc1ccc(S(=O)(=O)/N=C(/c2ccc(F)cc2)N2CCCC2)cc1,-0.9,1.5,-9.3,-6.2,1.3,2.3,nt,nt,nt,nt,nt
Cc1ccc(-n2nnc(-c3nccn3C)n2)cc1,85.9*,1.2,87.3*,84.4*,-10.3,-8.4,90.5*,90.2*,100.4*,96.9*,90.4*
COC(=O)CCc1c(C)c(C(=O)c2cc(F)c(F)c(F)c2F)c2ccccn12,28.5,-62.1,3.9,77.4*,-29.7,-1.6,8.3,6.6,-8.7,-3.2,-2.6
CCOc1ccc(NC(=O)Nc2cccs2)cc1,67.4*,0.9,72.8*,26.7,26.6,22.9,-18.2,72.5*,95.1*,85.1*,81.5*
Cc1occc1C(=O)Nc1sccc1C(N)=O,-7.3,-12.9,-12.2,5.1,-66.9,-7.1,nt,nt,nt,nt,nt
CC(=O)N1N=C(c2ccc(C)cc2)OC1c1ccc(C(C)C)cc1 (stereo not drawn),-2.8,0.9,66.4*,65.7*,4.6,-5.5,7.2,11.3,31.7,26.7,21.2
C=CCNc1ncnc2c1[nH]c1ccc(C)cc12,-10.5,-1.5,-11.5,5.4,-261.6,10.5,nt,nt,nt,nt,nt
Cc1ccc2nc(/C=C/c3cccc(F)c3)ccc2c1,30.5,0.1,22.9,50.2*,-300.5,1.7,8.2,8.3,55.9*,16.5,58.6*
COc1cc(C(=O)NCCN2C(=O)S/C(=C\c3cccs3)C2=O)cc(OC)c1OC,55.6*,-0.2,64.1*,11.6,6.3,-2.6,2.4,4.5,8.8,6.0,-0.5
Cc1cc(-n2c(C)cc(C(=O)COc3ccc(F)c(F)c3)c2C)no1,45.9,-4.1,39.7,63.8*,2.4,nt,60.3*,59.1*,81.2*,48.1,26.1
CN(C)C1=NCCN1CCCCc1ccccc1,2.8,0.9,3.9,-2.3,13.9,nt,nt,nt,nt,nt,nt
COc1ccc(NC(=O)/C=C/c2ccc3c(c2)OCO3)cc1,45.1,3.6,79.0*,67.3*,3.9,3.1,28.6,34.5,76.8*,66.6*,71.6*
COc1ccccc1C1Nc2cccc3cccc(c23)N1,31.2,-2.5,13.5,60.5*,-178.0,-8.8,15.0,12.4,2.6,-2.2,-2.9
O=C(N=Nc1c(O)[nH]c2ccccc12)c1cccs1,66.5*,3.3,82.1*,81.9*,15.4,5.3,51.9*,80.3*,93.0*,81.9*,20.1
COC(=O)Nc1ccc(OCc2ccccc2)cc1,47.8,2.0,1.9,72.8*,7.6,5.7,52.9*,50.9*,82.2*,62.9*,17.6
O=C(Nc1ccc2c(c1)OCCO2)C(=O)c1c[nH]c2ccccc12,82.1*,3.2,99.4*,86.8*,13.4,18.8,78.8*,78.3*,101.2*,86.2*,92.0*
CCCc1cc(=O)oc2cc(C)cc(OCC(=O)Nc3ccc(CN4CCOCC4)cc3)c12,7.0,-0.5,4.2,-8.3,-216.6,-10.0,nt,nt,nt,nt,nt

# Source: PubChem (several laboratories)
